Test results reported in ChEMBL document CHEMBL3853323, “Small Antimicrobial Agents Based on Acylated Reduced Amide Scaffold” (J Med Chem, 2016).
Values after ≈ are worked out from the molar mass of the structure shown.

What was measured:
Enterococcus faecalis = test: Antibacterial activity against vancomycin resistant Enterococcus faecalis ATCC 700802 after 16 to 20 hrs by two fold serial dilution method; type: functional
Procedure, shortened: (§1)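 Broth MIC: the lowest concentration giving complete growth inhibition after 20 h. Run at least three times, in duplicate each time.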

Klebsiella pneumoniae = test: Antibacterial activity against Klebsiella pneumoniae ATCC 13383 after 16 to 20 hrs by two fold serial dilution method; type: functional
Procedure, shortened: (§2)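 MIC as lowest concentration giving complete inhibition of growth after 20 h; at least three independent experiments, each in duplicate.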

Pseudomonas aeruginosa = test: Antibacterial activity against Pseudomonas aeruginosa ATCC 27853 after 16 to 20 hrs by two fold serial dilution method; type: functional; procedure, shortened: as §2
Escherichia coli = test: Antibacterial activity against Escherichia coli ATCC 25922 after 16 to 20 hrs by two fold serial dilution method; type: functional; procedure, shortened: as §2
Staphylococcus aureus = test: Antibacterial activity against methicillin-resistant Staphylococcus aureus ATCC 33591 after 16 to 20 hrs by two fold serial dilution method; type: functional; procedure, shortened: as §1
[1] = test system: Staphylococcus epidermidis; test: Antibacterial activity against methicillin-resistant Staphylococcus epidermidis RP62A after 16 to 20 hrs by two fold serial dilution method; type: functional; procedure, shortened: as §1
[2] = Cytotoxicity against human K562 cells assessed as cell viability at 25 ug/ml after 24 hrs by MTT assay; type: toxicity, cell-based; details: k562, 24 h
Procedure, shortened: (§3)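 Cells seeded at 5×10^4 per well and left 12 h, then exposed 24 h to compound at 100, 50, 25, 12.5 or 6.25 μg/mL diluted in medium. Medium replaced, MTT added for 4 h, solubilized 12 h at 37 °C, A550 read; viability % = (A − Ablank)/(Acontrol − Ablank) × 100. Run at least three times.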

[3] = Hemolytic activity in human RBC after 1 hr; type: ADME, cell-based, Erythrocyte; details: human red blood cells
Procedure, shortened: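 Fresh K2EDTA human RBCs, PBS-washed, as 5% v/v suspension mixed 1:1 with compound dilutions, 37 °C for 1 h. Supernatant after centrifugation diluted in PBS, A540 read. % hemolysis relative to 2% Triton X-100 (positive) and PBS (negative). At least three runs, each in duplicate.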

[4] = Cytotoxicity against human HK2 cells assessed as cell viability at 25 ug/ml after 24 hrs by MTT assay; type: toxicity, cell-based; details: hk-2, 24 h; procedure, shortened: as §3

Row | Molecule | MIC (Enterococcus faecalis) [µg/mL] | MIC (Klebsiella pneumoniae) [µg/mL] | MIC (Pseudomonas aeruginosa) [µg/mL] | MIC (Escherichia coli) [µg/mL] | MIC (Staphylococcus aureus) [µg/mL] | MIC [1] [µg/mL] | Activity [2] | HC50 at 1 h [3] [µg/mL] | Activity [4]
1 | NCCCC[C@@H](CN(CC(=O)NCc1cccc2ccccc12)C(=O)CC12CC3CC(CC(C3)C1)C2)NC(=O)[C@@H](N)CCCCN | > 50 | > 50 | > 50 | > 50 | > 50 | > 50 |  |  | 
2 | N=C(N)NCCC[C@H](N)C(=O)N[C@@H](CCCCN)C(=O)N[C@@H](Cc1ccccc1)CN(CC(=O)NCC12CC3CC(CC(C3)C1)C2)C(=O)CC12CC3CC(CC(C3)C1)C2 | 6.25 (≈ 7.66 µM) | > 25 | 6.25 (≈ 7.66 µM) | 6.25 (≈ 7.66 µM) | 3.12 (≈ 3.82 µM) | 3.12 (≈ 3.82 µM) | Non-Toxic | 250 | Non-Toxic
3 | COLISTIN | > 50 | 0.5 | 1 | 0.5 | > 50 | > 50 |  |  | 
4 | NCCCC[C@H](N)CN(CC(=O)NCc1cccc2ccccc12)C(=O)c1ccc2ccccc2c1 | 25 (≈ 51.8 µM) | 25 (≈ 51.8 µM) | 6 (≈ 12.4 µM) | 25 (≈ 51.8 µM) | 25 (≈ 51.8 µM) | 25 (≈ 51.8 µM) |  |  | 
5 | NCCCC[C@H](N)C(=O)N[C@@H](Cc1ccccc1)CN(CC(=O)N(Cc1ccccc1)Cc1ccccc1)C(=O)CC12CC3CC(CC(C3)C1)C2 | 6.25 (≈ 9.03 µM) | 12.5 (≈ 18.1 µM) | 25 (≈ 36.1 µM) | 6.25 (≈ 9.03 µM) | 6.25 (≈ 9.03 µM) | 6.25 (≈ 9.03 µM) | Non-Toxic | 180 | Non-Toxic
6 | NCCCC[C@@H](CN(CC(=O)NCc1cccc2ccccc12)C(=O)c1ccc2ccccc2c1)NC(=O)[C@@H](N)CCCCN | > 50 | > 50 | > 50 | > 50 | > 50 | > 50 |  |  | 
7 | NCCCC[C@H](N)C(=O)N[C@@H](Cc1ccccc1)CN(CC(=O)NCc1ccc(-c2ccccc2)cc1)C(=O)CC12CC3CC(CC(C3)C1)C2 | 6.25 (≈ 9.22 µM) | 12.5 (≈ 18.4 µM) | 12.5 (≈ 18.4 µM) | 6.25 (≈ 9.22 µM) | 6.25 (≈ 9.22 µM) | 6.25 (≈ 9.22 µM) | Non-Toxic | 160 | Non-Toxic
8 | NCCCC[C@H](N)C(=O)N[C@@H](Cc1ccccc1)CN(CC(=O)NCc1cccc2ccccc12)C(=O)CC12CC3CC(CC(C3)C1)C2 | 12.5 (≈ 19.2 µM) | 12.5 (≈ 19.2 µM) | 6.12 (≈ 9.39 µM) | 12.5 (≈ 19.2 µM) | 6.25 (≈ 9.59 µM) | 6.25 (≈ 9.59 µM) | Non-Toxic | 225 | Non-Toxic
9 | NCCCC[C@H](N)C(=O)N[C@@H](Cc1ccccc1)CN(CC(=O)NCc1cc(C(F)(F)F)cc(C(F)(F)F)c1)C(=O)CC12CC3CC(CC(C3)C1)C2 | 6.25 (≈ 8.47 µM) | 6.25 (≈ 8.47 µM) | 6.25 (≈ 8.47 µM) | 3.12 (≈ 4.23 µM) | 3.12 (≈ 4.23 µM) | 3.12 (≈ 4.23 µM) | Non-Toxic | 210 | Non-Toxic
